According to ChEMBL document CHEMBL1649396, “Synthesis, biological evaluation of chrysin derivatives as potential immunosuppressive agents” (Eur J Med Chem, 2011):

Key:
[1] = Cytotoxicity against BALB/c mouse T cells after 48 hrs by MTT assay; format: cell-based, T-cell
Procedure, shortened: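 Lymph node cells from female BALB/c mice, 6-8 weeks old and specific-pathogen-free, plated at 5 × 10⁵ cells/well with graded compound for 48 h. Medium was RPMI 1640 with 10% fetal calf serum and penicillin/streptomycin, at 37 °C under 5% CO₂. MTT (4 mg/mL in PBS) was added 4 h before the end. Formazan was dissolved in DMSO and read at OD540. CC50 is the concentration reducing viability to 50%.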

[2] = Immunosuppressive activity in BALB/c mouse T cells assessed as inhibition of anti-CD3/anti-CD28-stimulated cell proliferation after 72 hrs by MTT assay; format: functional, cell-based
Procedure, shortened: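 Female BALB/c mouse lymph node cells, 5 × 10⁵/well, stimulated with anti-CD3/anti-CD28 alongside graded compound for 72 h. MTT (4 mg/mL in PBS) was added 4 h before harvest. Formazan was dissolved in DMSO and read at 540 nm.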

T-cell [3] = experiment: Selectivity index, ratio of CC50 for BALB/c mouse T cells to IC50 for immunosuppressive activity in BALB/c mouse T cells; format: functional
T-cell [4] = experiment: Immunosuppressive activity in anti-CD3/anti-CD28-stimulated BALB/c mouse T cells assessed as viable cells at 4 uM after 48 hrs by FACS analysis; format: functional; settings: read-out: Activity
Procedure, shortened: (§1)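 Lymph node cells isolated from naive BALB/c mice, cultured with anti-CD3/anti-CD28 plus compound at 1, 2, 4 or 8 µM for 48 h. Cells were stained with Annexin V-FITC and propidium iodide and analysed by flow cytometry to give apoptotic, necrotic and viable fractions.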

T-cell [5] = experiment: Immunosuppressive activity in anti-CD3/anti-CD28-stimulated BALB/c mouse T cells assessed as early apoptotic cells at 8 uM after 48 hrs by FACS analysis; format: functional; procedure, shortened: as §1
T-cell [6] = experiment: Immunosuppressive activity in anti-CD3/anti-CD28-stimulated BALB/c mouse T cells assessed as late apoptotic cells at 8 uM after 48 hrs by FACS analysis; format: functional; procedure, shortened: as §1
T-cell [7] = experiment: Immunosuppressive activity in anti-CD3/anti-CD28-stimulated BALB/c mouse T cells assessed as non-viable necrotic cells at 8 uM after 48 hrs by FACS analysis; format: functional; procedure, shortened: as §1
T-cell [8] = experiment: Immunosuppressive activity in anti-CD3/anti-CD28-stimulated BALB/c mouse T cells assessed as viable cells at 8 uM after 48 hrs by FACS analysis; format: functional; settings: read-out: Activity; procedure, shortened: as §1
T-cell [9] = experiment: Immunosuppressive activity in anti-CD3/anti-CD28-stimulated BALB/c mouse T cells assessed as induction of apoptosis after 48 hrs by FACS analysis; format: functional, cell-based; procedure, shortened: as §1
[10] = Toxicity in po dosed BALB/c mouse; format: organism-based; settings: in vivo
Procedure, shortened: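 Acute oral toxicity in female SPF BALB/c mice, 6–8 weeks old, by OECD 425 up-and-down procedure. Food withheld 3–4 h before and 1–2 h after dosing. Animals dosed one at a time at 24 h intervals, dose raised after survival and lowered after death, four more dosed after reversal. 35 animals in total. LD₅₀ estimated by maximum likelihood with AOT425StatPgm.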

K562 = experiment: Cytotoxicity against human K562 cells after 48 hrs by MTT assay; format: functional, cell-based; settings: K562, 48 h
Procedure, shortened: (§2)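 Cells seeded at 5 × 10⁵ per well and exposed to a range of compound concentrations for 48 h. MTT (4 mg/mL in PBS) added 4 h before end of incubation. Medium replaced by DMSO to dissolve formazan, absorbance read at 540 nm. Value reported as IC₅₀.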

KB = experiment: Cytotoxicity against human KB cells after 48 hrs by MTT assay; format: functional, cell-based; procedure, shortened: as §2
HepG2 = experiment: Cytotoxicity against human HepG2 cells after 48 hrs by MTT assay; format: functional, cell-based; settings: HepG2, 48 h; procedure, shortened: as §2
[11] = Cytotoxicity against human L02 cells after 48 hrs by MTT assay; format: cell-based; settings: L02, 48 h; procedure, shortened: as §2
T-cell [12] = experiment: Immunosuppressive activity in anti-CD3/anti-CD28-stimulated BALB/c mouse T cells assessed as early apoptotic cells at 1 uM after 48 hrs by FACS analysis; format: functional; procedure, shortened: as §1
T-cell [13] = experiment: Immunosuppressive activity in anti-CD3/anti-CD28-stimulated BALB/c mouse T cells assessed as late apoptotic cells at 1 uM after 48 hrs by FACS analysis; format: functional; procedure, shortened: as §1
T-cell [14] = experiment: Immunosuppressive activity in anti-CD3/anti-CD28-stimulated BALB/c mouse T cells assessed as non-viable necrotic cells at 1 uM after 48 hrs by FACS analysis; format: functional; procedure, shortened: as §1
T-cell [15] = experiment: Immunosuppressive activity in anti-CD3/anti-CD28-stimulated BALB/c mouse T cells assessed as viable cells at 1 uM after 48 hrs by FACS analysis; format: functional; settings: read-out: Activity; procedure, shortened: as §1
T-cell [16] = experiment: Immunosuppressive activity in anti-CD3/anti-CD28-stimulated BALB/c mouse T cells assessed as early apoptotic cells at 2 uM after 48 hrs by FACS analysis; format: functional; procedure, shortened: as §1
T-cell [17] = experiment: Immunosuppressive activity in anti-CD3/anti-CD28-stimulated BALB/c mouse T cells assessed as late apoptotic cells at 2 uM after 48 hrs by FACS analysis; format: functional; procedure, shortened: as §1
T-cell [18] = experiment: Immunosuppressive activity in anti-CD3/anti-CD28-stimulated BALB/c mouse T cells assessed as non-viable necrotic cells at 2 uM after 48 hrs by FACS analysis; format: functional; procedure, shortened: as §1
T-cell [19] = experiment: Immunosuppressive activity in anti-CD3/anti-CD28-stimulated BALB/c mouse T cells assessed as viable cells at 2 uM after 48 hrs by FACS analysis; format: functional; settings: read-out: Activity; procedure, shortened: as §1
T-cell [20] = experiment: Immunosuppressive activity in anti-CD3/anti-CD28-stimulated BALB/c mouse T cells assessed as early apoptotic cells at 4 uM after 48 hrs by FACS analysis; format: functional; procedure, shortened: as §1
T-cell [21] = experiment: Immunosuppressive activity in anti-CD3/anti-CD28-stimulated BALB/c mouse T cells assessed as late apoptotic cells at 4 uM after 48 hrs by FACS analysis; format: functional; procedure, shortened: as §1
T-cell [22] = experiment: Immunosuppressive activity in anti-CD3/anti-CD28-stimulated BALB/c mouse T cells assessed as non-viable necrotic cells at 4 uM after 48 hrs by FACS analysis; format: functional; procedure, shortened: as §1

## O=C(COc1cc(O)c2c(=O)cc(-c3ccccc3)oc2c1)Oc1cccc(F)c1C(=O)O
[1]
  CC50 at 48 h: 319 µM
[2]
  IC50: 40.3 µM
T-cell [3]
  Ratio CC50/IC50: 7.91

## COC(=O)c1cc(C)ccc1OC(=O)COc1cc(O)c2c(=O)cc(-c3ccccc3)oc2c1
[1]
  CC50 at 48 h: 306 µM
[2]
  IC50: 25.7 µM
T-cell [3]
  Ratio CC50/IC50: 11.93

## COC(=O)c1cc(O)ccc1OC(=O)COc1cc(O)c2c(=O)cc(-c3ccccc3)oc2c1
[1]
  CC50 at 48 h: 263 µM
[2]
  IC50: 29.5 µM
T-cell [3]
  Ratio CC50/IC50: 8.94

## Cc1cccc(C(=O)O)c1OC(=O)COc1cc(O)c2c(=O)cc(-c3ccccc3)oc2c1
[1]
  CC50 at 48 h: 299 µM
[2]
  IC50: 39.1 µM
T-cell [3]
  Ratio CC50/IC50: 7.65

## O=C(COc1cc(O)c2c(=O)cc(-c3ccccc3)oc2c1)Oc1c(Cl)cccc1C(=O)O
[1]
  CC50 at 48 h: 366 µM
[2]
  IC50: 38.7 µM
T-cell [3]
  Ratio CC50/IC50: 9.45

## COC(=O)c1ccc(C)cc1OC(=O)COc1cc(O)c2c(=O)cc(-c3ccccc3)oc2c1
[1]
  CC50 at 48 h: 250 µM
[2]
  IC50: 31.1 µM
T-cell [3]
  Ratio CC50/IC50: 8.04

## O=C(COc1cc(O)c2c(=O)cc(-c3ccccc3)oc2c1)Oc1c(Br)cccc1C(=O)O
[1]
  CC50 at 48 h: 379 µM
[2]
  IC50: 40.6 µM
T-cell [3]
  Ratio CC50/IC50: 9.31

## COC(=O)c1cc(F)ccc1OC(=O)COc1cc(O)c2c(=O)cc(-c3ccccc3)oc2c1
[1]
  CC50 at 48 h: 389 µM
[2]
  IC50: 6.82 µM
T-cell [3]
  Ratio CC50/IC50: 50.08

## O=C(COc1cc(O)c2c(=O)cc(-c3ccccc3)oc2c1)Oc1cccc(O)c1C(=O)O
[1]
  CC50 at 48 h: 338 µM
[2]
  IC50: 38.2 µM
T-cell [3]
  Ratio CC50/IC50: 8.83

## Cc1cccc(OC(=O)COc2cc(O)c3c(=O)cc(-c4ccccc4)oc3c2)c1C(=O)O
[1]
  CC50 at 48 h: 298 µM
[2]
  IC50: 37.2 µM
T-cell [3]
  Ratio CC50/IC50: 8.02

## COC(=O)c1ccc(Cl)cc1OC(=O)COc1cc(O)c2c(=O)cc(-c3ccccc3)oc2c1
[1]
  CC50 at 48 h: 265 µM
[2]
  IC50: 12.4 µM
T-cell [3]
  Ratio CC50/IC50: 21.43

## COC(=O)c1cccc(OC)c1OC(=O)COc1cc(O)c2c(=O)cc(-c3ccccc3)oc2c1
[1]
  CC50 at 48 h: 196 µM
[2]
  IC50: 36.8 µM
T-cell [3]
  Ratio CC50/IC50: 5.34

## COC(=O)c1cc(Br)ccc1OC(=O)COc1cc(O)c2c(=O)cc(-c3ccccc3)oc2c1
T-cell [4]
  viability at 4 µM: 54.5%
T-cell [5]
  Activity: 1.56%
T-cell [6]
  Activity: 40.95%
T-cell [7]
  Activity: 7.41%
T-cell [8]
  viability at 8 µM: 50.1%
T-cell [9]
  Activity: Dose-dependent effect
[10]
  LD50: 738 mg/kg
K562
  IC50: 0.47 µM
KB
  IC50: 0.79 µM
HepG2
  IC50: 0.61 µM
[11]
  IC50: 274 µM
[1]
  CC50 at 48 h: > 450 µM
[2]
  IC50: 0.78 µM
T-cell [3]
  Ratio CC50/IC50: >576.92
T-cell [12]
  Activity: 3.79%
T-cell [13]
  Activity: 15.66%
T-cell [14]
  Activity: 3.56%
T-cell [15]
  viability at 1 µM: 77%
T-cell [16]
  Activity: 2.12%
T-cell [17]
  Activity: 30.09%
T-cell [18]
  Activity: 3.61%
T-cell [19]
  viability at 2 µM: 64.2%
T-cell [20]
  Activity: 3.14%
T-cell [21]
  Activity: 38.7%
T-cell [22]
  Activity: 3.69%

## COC(=O)c1ccc(Br)cc1OC(=O)COc1cc(O)c2c(=O)cc(-c3ccccc3)oc2c1
[1]
  CC50 at 48 h: 326 µM
[2]
  IC50: 17.6 µM
T-cell [3]
  Ratio CC50/IC50: 18.54

## COC(=O)c1ccccc1OC(=O)COc1cc(O)c2c(=O)cc(-c3ccccc3)oc2c1
[1]
  CC50 at 48 h: 265 µM
[2]
  IC50: 28.5 µM
T-cell [3]
  Ratio CC50/IC50: 9.28

## O=C(COc1cc(O)c2c(=O)cc(-c3ccccc3)oc2c1)Oc1cccc(Cl)c1C(=O)O
[1]
  CC50 at 48 h: 366 µM
[2]
  IC50: 38.9 µM
T-cell [3]
  Ratio CC50/IC50: 9.39

## COC(=O)c1cc(Cl)ccc1OC(=O)COc1cc(O)c2c(=O)cc(-c3ccccc3)oc2c1
[1]
  CC50 at 48 h: > 436 µM
[2]
  IC50: 3.74 µM
T-cell [3]
  Ratio CC50/IC50: >116.57

## O=c1[nH]cc(F)c(=O)[nH]1 [FLUOROURACIL]
K562
  IC50: 38 µM
KB
  IC50: 2.16 µM
HepG2
  IC50: 2.78 µM
[11]
  IC50: 56 µM

## O=C(COc1cc(O)c2c(=O)cc(-c3ccccc3)oc2c1)Oc1cccc(Br)c1C(=O)O
[1]
  CC50 at 48 h: 388 µM
[2]
  IC50: 41.7 µM
T-cell [3]
  Ratio CC50/IC50: 9.28

## O=c1cc(-c2ccccc2)oc2cc(O)cc(O)c12 [CHRYSIN]
[1]
  CC50 at 48 h: 428 µM
[2]
  IC50: 44.2 µM
T-cell [3]
  Ratio CC50/IC50: 9.7

## O=C(COc1cc(O)c2c(=O)cc(-c3ccccc3)oc2c1)Oc1cc(Cl)cc(Cl)c1C(=O)O
[1]
  CC50 at 48 h: 345 µM
[2]
  IC50: 43.6 µM
T-cell [3]
  Ratio CC50/IC50: 7.92

## O=C(COc1cc(O)c2c(=O)cc(-c3ccccc3)oc2c1)Oc1cc(Br)cc(Br)c1C(=O)O
[1]
  CC50 at 48 h: 398 µM
[2]
  IC50: 45.7 µM
T-cell [3]
  Ratio CC50/IC50: 8.69
